Measurements reported in ChEMBL document CHEMBL3244396, “Synthesis and antileukemic activity of 5-substituted 2,3-dihydro-6,7-bis(hydroxymethyl)-1H-pyrrolizine diesters” (J Med Chem, 1977).
In brackets after ≈: the same amount, converted by molar mass.

Experiments:
[1] = system: L1210; experiment: Antileukemic activity against mouse L1210 cells allografted in female BDF1 mouse assessed as change in body weight at 100 mg/kg, ip administered daily for 9 days as Klucel suspension starting 24 hrs after tumor inoculation; format: functional; conditions: route intraperitoneal
How it was run: (§1)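 Ascitic fluid carrying L1210 cells was inoculated ip. Compound was given ip as a Klucel (hydroxypropylcellulose) suspension in nine daily doses, starting 24 h after inoculation. Body-weight difference (treated minus control) was recorded on day 5. Survival was scored as %T/C of mean survival time.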

[2] = system: P388; experiment: Antitumor activity against mouse P388 cells allografted in female BDF1 mouse assessed as change in body weight at 25 mg/kg, ip administered daily for 9 days as Klucel suspension starting 24 hrs after tumor inoculation; format: functional; conditions: route intraperitoneal
How it was run: (§2)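 Ascitic fluid carrying P388 cells was inoculated ip. Compound was given ip in nine daily doses, starting 24 h after inoculation, in Klucel (hydroxypropylcellulose) suspension or in saline with Tween-80. Body-weight difference (treated minus control) was recorded on day 5. Survival was scored as %T/C of median survival time, and 30-day survival counted as cure.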

[3] = Cytotoxicity against human 9KB cells treated as ethanol solution; format: functional; conditions: read-out: ED50 (the source's name)
How it was run: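 Compound applied as an ethanol solution; activity read out as ED50 under the general screening protocol.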

[4] = system: Mus musculus; experiment: Toxicity in female BDF1 mouse allografted with mouse L1210 cells assessed as animal survival at 100 mg/kg, ip administered daily for 9 days as Klucel suspension starting 24 hrs after tumor inoculation measured on fifth day; format: organism-based; set-up: dose 100 mg/kg, route intraperitoneal; conditions: in vivo
How it was run: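 Female BDF1 mice bearing ip ascitic L1210 inoculum got nine daily ip doses in a Klucel suspension, starting 24 h after tumor inoculation. Toxicity was scored as toxicity-day survivors out of the group, recorded on the fifth day. Animal weight difference (T − C) was also tabulated.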

[5] = system: Mus musculus; experiment: Toxicity in female CDF1 mouse allografted with mouse P388 cells assessed as animal survival at 6.25 mg/kg, ip administered daily for 9 days as Klucel suspension starting 24 hrs after tumor inoculation; format: organism-based; set-up: dose 6.25 mg/kg, route intraperitoneal; conditions: in vivo
How it was run: (§3)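 P-388 leukemia ascitic fluid inoculated ip. Compound given ip as a suspension in Klucel (hydroxypropylcellulose), once daily for nine doses beginning 24 h post-inoculation. Acute toxicity assessed as toxicity-day survivors per group. Survival was followed up to 30 days, with 30-day survival counted as "cure". Follows NCI screening protocols.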

[6] = system: P388; experiment: Antitumor activity against mouse P388 cells allografted in female BDF1 mouse assessed as change in body weight at 12.5 mg/kg, ip administered daily for 9 days as Klucel suspension starting 24 hrs after tumor inoculation; format: functional; conditions: route intraperitoneal; how it was run: as §2
[7] = system: P388; experiment: Antitumor activity against mouse P388 cells allografted in female CDF1 mouse assessed as change in body weight at 100 mg/kg, ip administered daily for 9 days as Klucel suspension starting 24 hrs after tumor inoculation; format: functional; conditions: route intraperitoneal; how it was run: as §2
[8] = system: Mus musculus; experiment: Toxicity in female BDF1 mouse allografted with mouse P388 cells assessed as animal survival at 12.5 mg/kg, ip administered daily for 9 days as Klucel suspension starting 24 hrs after tumor inoculation; format: organism-based; set-up: dose 12.5 mg/kg, route intraperitoneal; conditions: in vivo; how it was run: as §3
[9] = system: Mus musculus; experiment: Toxicity in female CDF1 mouse allografted with mouse P388 cells assessed as animal survival at 50 mg/kg, ip administered daily for 9 days as Klucel suspension starting 24 hrs after tumor inoculation; format: organism-based; set-up: dose 50 mg/kg, route intraperitoneal; conditions: in vivo; how it was run: as §3
[10] = system: L1210; experiment: Antileukemic activity against mouse L1210 cells allografted in female BDF1 mouse assessed as change in body weight at 50 mg/kg, ip administered daily for 9 days as Klucel suspension starting 24 hrs after tumor inoculation; format: functional; conditions: route intraperitoneal; how it was run: as §1
[11] = system: L1210; experiment: Antileukemic activity against mouse L1210 cells allografted in female BDF1 mouse assessed as host mean survival time at 50 mg/kg, ip administered daily for 9 days as Klucel suspension starting 24 hrs after tumor inoculation relative to control; format: functional; conditions: route intraperitoneal
How it was run: (§4)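 L1210 leukemia given as an ascitic fluid cell inoculum, ip, to mice of the strain and sex in each line. Test material was given ip for nine daily doses starting 24 h after inoculation, in a Klucel (hydroxypropylcellulose) suspension. Read-out is mean survival time as %T/C versus controls, with >125 taken as significant.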

[12] = system: L1210; experiment: Antileukemic activity against mouse L1210 cells allografted in female BDF1 mouse assessed as host mean survival time at 100 mg/kg, ip administered daily for 9 days as Klucel suspension starting 24 hrs after tumor inoculation relative to control; format: functional; conditions: route intraperitoneal; how it was run: as §4
[13] = system: P388; experiment: Antitumor activity against mouse P388 cells allografted in female BDF1 mouse assessed as disease cures by measuring 30-days host survival at 25 mg/kg, ip administered daily for 9 days as Klucel suspension starting 24 hrs after tumor inoculation relative to control; format: functional; conditions: route intraperitoneal
How it was run: (§5)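 P388 leukemia given as an ascitic fluid cell inoculum, ip, to mice of the strain and sex in each line. Nine daily ip doses were given in a Klucel (hydroxypropylcellulose) suspension, starting 24 h after inoculation. Read-out is median survival time as %T/C, with >125 taken as significant; a "cure" means 30-day survival.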

[14] = system: P388; experiment: Antitumor activity against mouse P388 cells allografted in female CDF1 mouse assessed as disease cures by measuring 30-days host survival at 3.13 mg/kg, ip administered daily for 9 days as Klucel suspension starting 24 hrs after tumor inoculation relative to control; format: functional; conditions: route intraperitoneal; how it was run: as §5
[15] = system: L1210; experiment: Antileukemic activity against mouse L1210 cells allografted in female BDF1 mouse assessed as change in body weight at 200 mg/kg, ip administered daily for 9 days as Klucel suspension starting 24 hrs after tumor inoculation; format: functional; conditions: route intraperitoneal; how it was run: as §1
[16] = system: Mus musculus; experiment: Toxicity in female BDF1 mouse allografted with mouse L1210 cells assessed as animal survival at 200 mg/kg, ip administered daily for 9 days as Klucel suspension starting 24 hrs after tumor inoculation measured on fifth day; format: organism-based; set-up: dose 200 mg/kg, route intraperitoneal; conditions: in vivo
How it was run: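 L1210 leukemia passaged as ascitic fluid and inoculated ip. Test agent given ip as a Klucel (hydroxypropylcellulose) suspension, nine daily doses starting 24 h after tumor inoculation. Acute toxicity read as toxicity-day survivors per group (out of 6), recorded on day 5. Animal weight difference T − C was also recorded. Follows NCI screening protocols.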

[17] = system: P388; experiment: Antitumor activity against mouse P388 cells allografted in female CDF1 mouse assessed as disease cures by measuring 30-days host survival at 6.25 mg/kg, ip administered daily for 9 days as Klucel suspension starting 24 hrs after tumor inoculation relative to control; format: functional; conditions: route intraperitoneal; how it was run: as §5
[18] = system: P388; experiment: Antitumor activity against mouse P388 cells allografted in female CDF1 mouse assessed as change in body weight at 3.13 mg/kg, ip administered daily for 9 days as Klucel suspension starting 24 hrs after tumor inoculation; format: functional; conditions: route intraperitoneal; how it was run: as §2
[19] = system: P388; experiment: Antitumor activity against mouse P388 cells allografted in female BDF1 mouse assessed as disease cures by measuring 30-days host survival at 12.5 mg/kg, ip administered daily for 9 days as Klucel suspension starting 24 hrs after tumor inoculation relative to control; format: functional; conditions: route intraperitoneal; how it was run: as §5
[20] = system: P388; experiment: Antitumor activity against mouse P388 cells allografted in female CDF1 mouse assessed as change in body weight at 50 mg/kg, ip administered daily for 9 days as Klucel suspension starting 24 hrs after tumor inoculation; format: functional; conditions: route intraperitoneal; how it was run: as §2
[21] = system: Mus musculus; experiment: Toxicity in female CDF1 mouse allografted with mouse P388 cells assessed as animal survival at 3.13 mg/kg, ip administered daily for 9 days as Klucel suspension starting 24 hrs after tumor inoculation; format: organism-based; set-up: dose 3.13 mg/kg, route intraperitoneal; conditions: in vivo; how it was run: as §3
[22] = system: P388; experiment: Antitumor activity against mouse P388 cells allografted in female CDF1 mouse assessed as change in body weight at 6.25 mg/kg, ip administered daily for 9 days as Klucel suspension starting 24 hrs after tumor inoculation; format: functional; conditions: route intraperitoneal; how it was run: as §2
[23] = system: P388; experiment: Antitumor activity against mouse P388 cells allografted in female CDF1 mouse assessed as change in body weight at 200 mg/kg, ip administered daily for 9 days as Klucel suspension starting 24 hrs after tumor inoculation; format: functional; conditions: route intraperitoneal; how it was run: as §2
[24] = system: Mus musculus; experiment: Toxicity in female BDF1 mouse allografted with mouse P388 cells assessed as animal survival at 25 mg/kg, ip administered daily for 9 days as Klucel suspension starting 24 hrs after tumor inoculation; format: organism-based; set-up: dose 25 mg/kg, route intraperitoneal; conditions: in vivo; how it was run: as §3
[25] = system: P388; experiment: Antitumor activity against mouse P388 cells allografted in female CDF1 mouse assessed as disease cures by measuring 30-days host survival at 50 mg/kg, ip administered daily for 9 days as Klucel suspension starting 24 hrs after tumor inoculation relative to control; format: functional; conditions: route intraperitoneal; how it was run: as §5

Which Activity [1] does the source give for CNC(=O)OCc1c(COC(=O)NC)c(-c2ccc(Cl)cc2)n2c1CCC2 here?
Its Activity is -3.8 g.

What about the Activity [2] of the same compound?
Its Activity is -0.8 g.

And the EC50 [3]?
Its EC50 is 2.3 µg/mL (≈ 5.87 µM).

What about the Activity [4] of the same compound?
The Activity was “Non-toxic”.

What about the Activity [5] of the same compound?
Its Activity is “Non-toxic”.

What about the Activity [6] of the same compound?
Its Activity is -0.2 g.

And the Activity [7]?
The Activity was -0.9 g.

And the Activity [8]?
The Activity was “Non-toxic”.

And the Activity [9]?
The Activity was “Non-toxic”.

And the Activity [10]?
Its Activity is -2.6 g.

And the T/C [11]?
Its T/C is 112%.

And the T/C [12]?
The T/C was 107%.

And the T/C [13]?
Its T/C is 135%.

And the T/C [14]?
The T/C was 127%.

What about the Activity [15] of the same compound?
Its Activity is -2.8 g.

And the Activity [16]?
The Activity was “Toxic”.

And the T/C [17]?
Its T/C is 150%.

What about the Activity [18] of the same compound?
Its Activity is -0.6 g.

What about the T/C [19] of the same compound?
Its T/C is 129%.

And the Activity [20]?
The Activity was -2.5 g.

What about the Activity [21] of the same compound?
The Activity was “Non-toxic”.

And the Activity [22]?
Its Activity is 0.2 g.

And the Activity [23]?
The Activity was 0.5 g.

What about the Activity [24] of the same compound?
The Activity was “Non-toxic”.

What about the T/C [25] of the same compound?
The T/C was 104%.
